Bioassay records (PubChem BioAssay)
In the library only some 1.8% were active in any assay of this set; here they are far more common.
HTRA1 inh: inhibitors of human serine peptidase HTRA1. Q92743. recombinant HTRA1, FP-rhodamine activity-based probe, fluorescence polarization. inhibition, % at 5.96 µM. 340,000 compounds, 0.5% hits. AID 504803; in the data active = inhibition above about 36%
mABHD4 FP: inhibitors of mouse ABHD4; Q8VD66; purified mABHD4, FP-Rh probe fluorescence polarization; inhibition, % at 8.92 µM; 370,000 compounds, 0.54% hits;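 active = inhibition exceeding the mean over every tested compound plus 3 SD, cut at about 30% in these data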
Target sequence (Q8VD66 whole entry, looked up): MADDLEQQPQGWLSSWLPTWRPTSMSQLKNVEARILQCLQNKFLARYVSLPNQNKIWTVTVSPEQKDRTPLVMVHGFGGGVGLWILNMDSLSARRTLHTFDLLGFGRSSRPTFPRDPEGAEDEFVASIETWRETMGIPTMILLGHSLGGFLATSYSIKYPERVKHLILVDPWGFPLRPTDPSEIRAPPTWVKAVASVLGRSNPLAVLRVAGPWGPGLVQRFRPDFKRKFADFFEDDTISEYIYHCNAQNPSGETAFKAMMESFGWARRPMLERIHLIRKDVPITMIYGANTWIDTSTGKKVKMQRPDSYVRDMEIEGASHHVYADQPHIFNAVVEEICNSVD
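Assay system: mABHD4 protein; medium: HEPES pH 7.0, NaCl, Pluronic buffer; dosing: 8.92 µM, single dose; schedule: 45 min + 60 min at 25 °C; signal: FP readout, ex 525 nm / em 598 nm; read-out: normalized percent inhibition of probe labeling; repeats: single replicate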
Tn7 DDE FP: disrupts Tn7 cyclic peptide binding to fibrin D-Dimer-E complex; FP displacement of FITC-Tn7 peptide from fibrin DD(E); 0% = median of compound wells per plate; inhibition, % at 8.3 µM; AID 720508; 370,000 compounds, 0.13% hits;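 active = inhibition above the mean of compounds falling within the control limits plus 3 SD of them, cut at about 14% in these data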
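assay system = human clot-derived fibrin DD(E) complex | quantity = Fibrin-DD(E) at 2 µM final | timing = 10 min preincubation, 3 h with tracer, room temperature | signal = fluorescence polarization | measure = percent inhibition | benchmarks = high control wells with 10 µM unlabelled Aha-Tn7 peptide (full inhibition) | replicates = singlicate testing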
SIAE primary: blocks human sialic acid acetylesterase; Q9HAT2; SIAE FP-Rh probe binding, fluorescence polarization; inhibition, % at 9.66 µM; 370,000 compounds, 0.69% hits; AID 1053197;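 active = inhibition above a cutoff: mean of compounds within the control limits plus 3 SD of those, cut at about 17% in these data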
TCR CD3 inh: human TCR-CD3 binding inhibition; TAMRA-labeled TCR probe fluorescence, biochemical; inhibition, % at 9.4 µM; 360,000 compounds, 0.37% hits; AID 651800;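 also: recombinant mutant TCR 2C K166C tagged with TAMRA read by polarization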
DDE Tn6 FP inh: disrupts Tn6 cyclic peptide binding to fibrin D-Dimer-E complex | P02675 | Fibrin DD(E) TRITC-Tn6 fluorescence polarization displacement | inhibition, % at 8.3 µM | 370,000 compounds, 0.21% hits;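 active = inhibition above a per-campaign cutoff: mean of compounds within control limits plus 3 SD, cut at about 15% in these data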
HTRA1 inh conf: confirmation of human HTRA1 inhibitors; 1,600 compounds, 66% hits; shares compounds with HTRA1 inh; inhibition, % at 5.96 µM; recombinant HTRA1, FP-rhodamine activity-based probe, fluorescence polarization;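 active = mean inhibition over three repeats above a set limit taken from the earlier primary screen, cut at about 37% in these data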;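 also: inhibitors block probe binding so polarization drops and inhibition rises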
BSA TAMRA ctr: BSA probe counter-screen for TCR-CD3 inhibitors | 1,200 compounds, 10% hits | inhibition, % at 9.4 µM | TAMRA-labeled BSA probe fluorescence counterscreen | shares compounds with TCR CD3 inh | AID 652035; in the data active = inhibition above about 23%
TCR-CD3 conf: TCR-CD3 interaction inhibition, confirmation; TAMRA-labeled TCR probe fluorescence binding assay; inhibition, % at 9.4 µM; shares compounds with TCR CD3 inh; 1,200 compounds, 48% hits; AID 652036
DDE Tn7 confirm: confirmation of inhibitors of Tn7 binding to human fibrin DD(E); shares compounds with Tn7 DDE FP; FP displacement of TRITC-Tn7 peptide from DD(E); 0% set at plate's compound-well median; inhibition, % at 8.3 µM; 460 compounds, 5% hits; AID 720628;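 active = inhibition above the campaign cutoff, the mean of compounds within control limits plus 3 SD, cut at about 14% in these data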;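 also: displacers lower polarization since freed probe rises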
Tn7 DDE ctr: DD(E)-Tn7 binding inhibition, counter-screen; inhibition, % at 8.3 µM; 460 compounds, 3% hits; fibrin DD(E), TRITC-Tn7 probe displacement, fluorescence polarization; shares compounds with Tn7 DDE FP;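 active = inhibition above the cutoff, the mean of compounds lying between the control bounds plus 3 SD of those compounds, cut at about 17% in these data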
DDE Tn6 FP ctr: counter-screen hit for Tn6 peptide-fibrin DD(E) binding disruption | 680 compounds, 2% hits | AID 720621 | inhibition, % at 8.3 µM | TRITC-Tn6 fluorescence polarization displacement; 0% = median of compound wells, not DMSO | shares compounds with DDE Tn6 FP inh;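 active = inhibition above the mean of test compounds lying between the control limits plus 3 SD of those, cut at about 14% in these data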
Tn6 DDE conf: confirmation of inhibitors of Tn6 binding to human fibrin DD(E) | 680 compounds, 10% hits | inhibition, % at 8.3 µM | shares compounds with DDE Tn6 FP inh | FP displacement of TRITC-Tn6 peptide from DD(E); 0% = per-plate median of test wells | AID 720631;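 active = inhibition above the mean of compounds lying within the control limits plus 3 SD, cut at about 16% in these data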
ABHD4 confirm: confirmation of mouse ABHD4 inhibitors | shares compounds with mABHD4 FP | purified mABHD4, FP-Rh probe fluorescence polarization | inhibition, % at 8.92 µM | 1,800 compounds, 55% hits | AID 720658;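 active = mean inhibition across replicates above the hit cutoff set in the primary screen, cut at about 30% in these data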
Large screens that a line does not name were inactive (follow-up assays come after a bar, where shown); ! = not confirmed by another sample. Rule as the data show it, unless noted: active = inhibition above about 19%; inactive = the rest.

CCCCNC(=O)C1CCCN1C(=O)Nc1ccc(Cl)cc1 (configuration not stated)	none (no result: HTRA1 inh, TCR CD3 inh)
CC1CCCCC1NC(=O)COC(=O)c1c2c(nc3ccccc13)/C(=C/c1ccco1)CC2 (configuration not stated)	HTRA1 inh 81, mABHD4 FP 38 | HTRA1 inh conf inactive | ABHD4 confirm inactive
Cc1cc(N(C)C)ccc1N=Nc1ccc2ncccc2c1	HTRA1 inh 37, mABHD4 FP 45 | HTRA1 inh conf 37 | ABHD4 confirm 54
COc1ccc(C(=O)N/N=C/c2ccc(OC)c(CN3CCCc4ccccc43)c2)cc1	none
O=C1c2ccccc2C(=O)c2c(/C=C/N3CCCCC3)ccnc21	HTRA1 inh 60.9, mABHD4 FP 46.3 | HTRA1 inh conf 64.3 | ABHD4 confirm 36.3
O=C(O)COc1ccccc1C(Nc1ccccn1)c1cc(Cl)c2cccnc2c1O (configuration not stated)	HTRA1 inh 73.8, mABHD4 FP 32.8 | HTRA1 inh conf 83.7 | ABHD4 confirm inactive
Cc1nnc(N/N=C/c2c(O)n(-c3cccc(C(F)(F)F)c3)c(=O)c3ccccc23)[nH]c1=O	none (no result: HTRA1 inh)
C[C@@H]1CCN(C2CC2)S(=O)(=O)c2c(cccc2N2CC[C@@H](N(C)C)C2)O1	none (no result: HTRA1 inh, TCR CD3 inh)
CCOc1cc(N2CCOCC2)c(OCC)cc1NC(=O)c1nn(CC)c(=O)c2ccccc12	HTRA1 inh 41 | HTRA1 inh conf 45
Cc1nn(-c2ccccc2)c2sc(C(=O)N3CCN(Cc4ccc(F)cc4)CC3)cc12	none (no result: HTRA1 inh, TCR CD3 inh)
O=C1c2ccccc2C(=O)c2c(O)c(O)cc(O)c21	HTRA1 inh 72, mABHD4 FP 73, TCR CD3 inh 25, DDE Tn6 FP inh 65 | HTRA1 inh conf 71 | BSA TAMRA ctr 44 | TCR-CD3 conf 34 | DDE Tn6 FP ctr inactive | Tn6 DDE conf 88 | ABHD4 confirm 61
Cc1ccc(NC(=S)NNc2ccc(C(=O)O)cc2[N+](=O)[O-])cc1C	HTRA1 inh 49, mABHD4 FP 69, TCR CD3 inh 28 | HTRA1 inh conf 41 | BSA TAMRA ctr inactive | TCR-CD3 conf inactive | ABHD4 confirm 47
C=CCN1C[C@@H](COCc2ccccc2)Oc2cc(F)ccc2S1(=O)=O	none (no result: HTRA1 inh, TCR CD3 inh)
Cc1nc2ccc(NC(=O)c3ccc(F)cc3F)cc2c(=O)[nH]1	none (no result: HTRA1 inh, TCR CD3 inh)
COc1cccc2c1C(=O)c1c(O)c3c(c(O)c1C2=O)C[C@@](O)(C(C)=O)C[C@@H]3O[C@H]1C[C@H](N)[C@H](O)[C@H](C)O1	HTRA1 inh 72, mABHD4 FP 62, Tn7 DDE FP 18, SIAE primary 45, TCR CD3 inh 162, DDE Tn6 FP inh active | HTRA1 inh conf 74 | BSA TAMRA ctr 183 | TCR-CD3 conf 150 | DDE Tn7 confirm inactive | Tn7 DDE ctr 93 | DDE Tn6 FP ctr inactive | Tn6 DDE conf 93 | ABHD4 confirm 48
CCOc1ccccc1NC(=O)C(OC(=O)c1ccccc1)c1ccccc1 (configuration not stated)	none
CCOC(=O)c1cc2c(=Cc3ccc(N(C)C)cc3)c3ccccc3n2[n+]1C	HTRA1 inh 46, DDE Tn6 FP inh 22 | HTRA1 inh conf inactive | DDE Tn6 FP ctr inactive | Tn6 DDE conf inactive
N#CCC[C@H]1CC[C@]2(CCCN(Cc3ccc(Br)cc3)C2)O1	none (no result: HTRA1 inh, TCR CD3 inh)
Cc1cc2cc(CNC(=S)Nc3ccc(OC(F)F)cc3)ccc2n1C	HTRA1 inh 52, DDE Tn6 FP inh 20 | HTRA1 inh conf inactive | DDE Tn6 FP ctr inactive | Tn6 DDE conf inactive
C=CCn1c(SCC(=O)c2ccc(O)c(O)c2)nnc1-c1ccc(C)cc1	HTRA1 inh 60, mABHD4 FP 34 | HTRA1 inh conf 66 | ABHD4 confirm inactive
CC(C)CN1C(=O)C[C@]2(C(=O)N(C)c3ccc(NS(=O)(=O)C4CC4)cc32)C1c1ccccc1 (some centres not stated)	none (no result: HTRA1 inh, TCR CD3 inh)
COC(=O)c1cccc(Cn2ccc3ccc(-c4ccc5ccn(C(=O)c6ccccc6OC)c5c4)cc32)c1	none (no result: HTRA1 inh, TCR CD3 inh)
CN(C)C1CCN(Cc2cc(COCc3ccccc3)c3cccnc3c2O)C1 (configuration not stated)	HTRA1 inh 54 (no result: mABHD4 FP, Tn7 DDE FP, SIAE primary, TCR CD3 inh, DDE Tn6 FP inh) | HTRA1 inh conf 76
Cc1[nH]c2ccccc2c1/C=N/Nc1ccccc1[N+](=O)[O-]	HTRA1 inh 67.7, mABHD4 FP 59.1 | HTRA1 inh conf 74.4 | ABHD4 confirm 73.4
COCCCNC(=O)C[C@@H]1C(=O)N(CCc2ccc(Cl)cc2)C2=CCCCC[C@]21C(=O)OC	none (no result: HTRA1 inh, TCR CD3 inh)
CCCCN1C(=O)C(C(=O)OCC)CC2=C1CCCC2=O (configuration not stated)	none
CCOC(=O)[C@]12CCCC=C1N(Cc1ccc(OC)cc1)C(=O)[C@@H]2CC(=O)NCc1cccc2ccccc12	none (no result: HTRA1 inh, TCR CD3 inh)
O=C(NCCc1ccccc1)OCc1cn(Cc2ccc(Cl)cc2)nn1	none (no result: HTRA1 inh, TCR CD3 inh)
c1ccc(-c2nc3ccccn3c2NCc2ccc3c(c2)OCO3)cc1	none
CCCCC(=O)NC(c1ccc(N(C)C)cc1)c1ccc2cccnc2c1O (configuration not stated)	HTRA1 inh 46 | HTRA1 inh conf 61
